Residue numbers refer to the chain shown, from its start. “And” between values parts separate entries of the source, which are not always exact repeats. Equal values may be shown once.
Key:
Experiment in all cases: 3′-CMP titration followed by 1H-15N HSQC, NMR line shape analysis
RNase A (H48A) = biological target: T1, RNase A (H48A) (Bos taurus, UniProt P61823, H74A); format: binding
T1 sequence (P61823 27-150 H74A): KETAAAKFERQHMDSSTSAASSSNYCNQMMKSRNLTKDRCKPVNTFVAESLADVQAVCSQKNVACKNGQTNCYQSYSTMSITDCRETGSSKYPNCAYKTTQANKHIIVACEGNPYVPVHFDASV

WT RNase A = biological target: T2, WT RNase A (Bos taurus, UniProt P61823); format: binding, bovine; settings: for koff: global two-state fit of residues, 298 K, pH 6.4
T2 sequence (P61823 27-150): T1 sequence (P61823 27-150 H74A) with A48H
Summary of the method: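 Each point recorded as a 1H-15N sensitivity-enhanced HSQC at 11.7 T, with spectral widths of 1600 Hz (t1) and 7000 Hz (t2). Kd and koff were taken from NMR line-shape fits of backbone amide shift changes.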

[1] = biological target: T3, RNase AECP (RNase A with loop 1 from ECP) (Bos taurus, UniProt P61823, DEL40-47/INS50PP/S49L/Y51R); format: binding
T3 sequence (P61823 with tags, fused parts or gaps DEL40-47/S49L/INS50PP/Y51R): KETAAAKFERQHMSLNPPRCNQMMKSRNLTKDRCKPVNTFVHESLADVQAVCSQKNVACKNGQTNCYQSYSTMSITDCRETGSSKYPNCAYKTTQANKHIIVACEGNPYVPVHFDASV

Nc1ccn([C@@H]2O[C@H](CO)[C@@H](OP(=O)(O)O)[C@H]2O)c(=O)n1 [3′-CMP, cytidine-3′-monophosphate]
Kd (RNase A (H48A)): 895 ± 50 µM | decrease in koff relative to WT (RNase A (H48A); H48A vs WT RNase A): 10 fold and ~ 10 fold | reduction of binding affinity relative to WT (RNase A (H48A); H48A vs WT RNase A): ~ 12 fold | kon (RNase A (H48A); RNase A H48A mutant, kon determined from koff/Kd): 1.59 × 10^5 ± 2.30 × 10^4 M^−^1s^−^1 | koff (RNase A (H48A); pH 6.4): 142 ± 19 s⁻¹ | Kd (WT RNase A): 74 ± 2 µM | koff (WT RNase A; WT RNase A): 1155 ± 120 s⁻¹ | kon (WT RNase A; WT RNase A, kon determined from koff/Kd): 1.56 × 10^7 ± 1.67 × 10^6 M^−^1s^−^1 | koff (WT RNase A; pH 6.4, WT RNase A): ~1200 s⁻¹ | Kd [1]: 300 ± 16 µM | kon ([1]; RNase AECP chimera, kon determined from koff/Kd): 3.20 × 10^5 ± 3.45 × 10^4 M^−^1s^−^1 | decrease in koff relative to WT ([1]; RNase AECP vs WT RNase A): 10 fold and ~ 10 fold | reduction of binding affinity relative to WT ([1]; RNase AECP vs WT RNase A): ~ 4 fold | koff ([1]; pH 6.4): 96 ± 9 s⁻¹
